From ChEMBL document CHEMBL3091449, “Synthesis and antimicrobial profile of N-substituted imidazolium oximes and their monoquaternary salts against multidrug resistant bacteria” (2013)
Values after ≈ are worked out from the molar mass of the structure shown.

Legend:
Assay type in all cases: functional
[1] = tested on: Candida albicans; test: Antifungal activity against Candida albicans ATCC 10231 assessed as diameter of zone of inhibition at 10 ug/disc after 48 hrs by disc diffusion method; conditions: ATCC 10231, 48 h, read-out: DIZ
Outline: (§1)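 The positive control was amphotericin B 10 µg discs on Sabouraud dextrose agar spread with 100 µL of a 10^4 cfu/mL fungal suspension. Plates were kept at 30 °C for 48 h (yeast) or 72 h (molds). Inhibition zone was measured including the 6 mm disc, in triplicate, mean ± SE.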

[2] = tested on: Aspergillus fumigatus; test: Antifungal activity against Aspergillus fumigatus FNSST 3833 assessed as diameter of zone of inhibition at 10 ug/disc after 72 hrs by disc diffusion method; conditions: FNSST 3833, 72 h, read-out: DIZ; outline: as §1
[3] = tested on: Talaromyces funiculosus; test: Antifungal activity against Penicillium funiculosum FNSST 3724 assessed as diameter of zone of inhibition at 10 ug/disc after 72 hrs by disc diffusion method; conditions: FNSST 3724, 72 h, read-out: DIZ; outline: as §1
[4] = tested on: Enterobacter cloacae; test: Antibacterial activity against TEM-1/SHV-12 expressing Enterobacter cloacae isolate 306 after 18 to 24 hrs by two-fold broth microdilution assay
[5] = tested on: Staphylococcus aureus; test: Antibacterial activity against Staphylococcus aureus ATCC 25923 assessed as diameter of zone of inhibition at 30 ug/disc after 24 hrs by disc diffusion method; conditions: ATCC 25923, 24 h, read-out: DIZ
Outline: (§2)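 Ampicillin 30 µg discs were the positive control on Mueller Hinton agar. The agar was spread with 100 µL of a 10^6 cfu/mL overnight TSB culture grown at 37 °C. Plates were incubated 24 h at 37 °C, and zone diameter was read including the 6 mm disc, in triplicate, mean ± SE.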

[6] = tested on: Clostridium perfringens; test: Antibacterial activity against Clostridium perfringens FNSST 4999 after 18 to 24 hrs by two-fold broth microdilution assay
Outline: (§3)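 CLSI two-fold broth microdilution. Compounds dissolved in DMSO, 10 mg/mL stock, serially diluted to 400–0.09 µg/mL in Mueller Hinton broth. Wells inoculated with 10^6 CFU/mL bacteria and incubated 18–24 h at 37 °C. 0.2 mg/mL INT added for 30 min. MIC taken as the lowest concentration with no visible growth or pink colour. Triplicate.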

[7] = tested on: Bacillus cereus; test: Antibacterial activity against Bacillus cereus ATCC 11778 after 18 to 24 hrs by two-fold broth microdilution assay
Outline: (§4)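 CLSI two-fold broth microdilution was used. Compounds were dissolved in DMSO, brought to 10 mg/mL in medium, then serially diluted in Mueller Hinton broth over 400–0.09 µg/mL. Overnight MHB cultures were diluted to 10^6 CFU/mL, and 10 µL was added per well. Plates were incubated 18–24 h at 37 °C, then 0.2 mg/mL INT was added for 30 min at 37 °C. MIC was the lowest concentration with no visible growth or pink colour, triplicate.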

[8] = tested on: Acinetobacter baumannii; test: Antibacterial activity against SIM-1 expressing Acinetobacter baumannii isolate 170 after 18 to 24 hrs by two-fold broth microdilution assay; outline: as §3
[9] = tested on: Escherichia coli; test: Antibacterial activity against TEM-1/SHV-12 expressing Escherichia coli isolate 237 after 18 to 24 hrs by two-fold broth microdilution assay; outline: as §3
[10] = tested on: Pseudomonas aeruginosa; test: Antibacterial activity against Pseudomonas aeruginosa FNSST 982 after 18 to 24 hrs by two-fold broth microdilution assay; outline: as §4
[11] = tested on: Pseudomonas aeruginosa; test: Antibacterial activity against Pseudomonas aeruginosa FNSST 982 assessed as diameter of zone of inhibition at 30 ug/disc after 24 hrs by disc diffusion method; conditions: FNSST 982, 24 h, read-out: DIZ; outline: as §2
[12] = tested on: Aeromonas hydrophila; test: Antibacterial activity against Aeromonas hydrophila FNSST 014 assessed as diameter of zone of inhibition at 30 ug/disc after 24 hrs by disc diffusion method; conditions: FNSST 014, 24 h, read-out: DIZ; outline: as §2
[13] = tested on: Stenotrophomonas maltophilia; test: Antibacterial activity against […] expressing Stenotrophomonas maltophilia isolate 125 after 18 to 24 hrs by two-fold broth microdilution assay; outline: as §4
[14] = tested on: Klebsiella pneumoniae; test: Antibacterial activity against TEM-1/SHV-12 expressing Klebsiella pneumoniae isolate 303 after 18 to 24 hrs by two-fold broth microdilution assay; outline: as §4
[15] = tested on: Klebsiella pneumoniae; test: Antibacterial activity against Klebsiella pneumoniae FNSST 011 assessed as diameter of zone of inhibition at 30 ug/disc after 24 hrs by disc diffusion method; conditions: FNSST 011, 24 h, read-out: DIZ; outline: as §2
[16] = tested on: Klebsiella pneumoniae; test: Antibacterial activity against Klebsiella pneumoniae FNSST 011 after 18 to 24 hrs by two-fold broth microdilution assay; outline: as §4
[17] = tested on: Escherichia coli; test: Antibacterial activity against Escherichia coli FNSST 982 assessed as diameter of zone of inhibition at 30 ug/disc after 24 hrs by disc diffusion method; conditions: FNSST 982, 24 h, read-out: DIZ; outline: as §2
[18] = tested on: Aeromonas hydrophila; test: Antibacterial activity against TEM-1/SHV-12 expressing Aeromonas hydrophila isolate 268 after 18 to 24 hrs by two-fold broth microdilution assay; outline: as §4
[19] = tested on: Staphylococcus aureus; test: Antibacterial activity against Staphylococcus aureus ATCC 25923 after 18 to 24 hrs by two-fold broth microdilution assay; outline: as §4
[20] = tested on: Kluyvera intermedia; test: Antibacterial activity against TEM-1/SHV-12/[…] expressing Enterobacter intermedius isolate 243 after 18 to 24 hrs by two-fold broth microdilution assay; outline: as §4
[21] = tested on: Pseudomonas aeruginosa; test: Antibacterial activity against GIM-1 expressing Pseudomonas aeruginosa isolate 197 after 18 to 24 hrs by two-fold broth microdilution assay; outline: as §4
[22] = tested on: Escherichia coli; test: Antibacterial activity against […] expressing Escherichia coli isolate 4024 after 18 to 24 hrs by two-fold broth microdilution assay; outline: as §3
[23] = tested on: Escherichia coli; test: Antibacterial activity against Escherichia coli FNSST 982 after 18 to 24 hrs by two-fold broth microdilution assay; outline: as §4
[24] = tested on: Aeromonas caviae; test: Antibacterial activity against […] expressing Aeromonas caviae isolate 258 after 18 to 24 hrs by two-fold broth microdilution assay; outline: as §4
[25] = tested on: Enterobacter cloacae; test: Antibacterial activity against CTX-15 expressing Enterobacter cloacae isolate 51 after 18 to 24 hrs by two-fold broth microdilution assay
[26] = tested on: Enterococcus faecalis; test: Antibacterial activity against Enterococcus faecalis ATCC 29212 after 18 to 24 hrs by two-fold broth microdilution assay; outline: as §4
[27] = tested on: Aeromonas caviae; test: Antibacterial activity against TEM-1/CTX-M-15 expressing Aeromonas caviae isolate 260 after 18 to 24 hrs by two-fold broth microdilution assay; outline: as §4
[28] = tested on: Enterobacter cloacae; test: Antibacterial activity against TEM-1/CTX-M-15 expressing Enterobacter cloacae isolate 62 after 18 to 24 hrs by two-fold broth microdilution assay
[29] = tested on: Bacillus cereus; test: Antibacterial activity against Bacillus cereus ATCC 11778 assessed as diameter of zone of inhibition at 30 ug/disc after 24 hrs by disc diffusion method; conditions: ATCC 11778, 24 h, read-out: DIZ; outline: as §2
[30] = tested on: Escherichia coli; test: Antibacterial activity against […] expressing Escherichia coli isolate 235 after 18 to 24 hrs by two-fold broth microdilution assay; outline: as §3
[31] = tested on: Clostridium perfringens; test: Antibacterial activity against Clostridium perfringens FNSST 4999 assessed as diameter of zone of inhibition at 30 ug/disc after 24 hrs by disc diffusion method; conditions: FNSST 4999, 24 h, read-out: DIZ
Outline: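 Ampicillin 30 µg disc run as positive control in CLSI disc diffusion. 100 µL of 10^6 cfu/mL bacteria spread on Mueller Hinton agar, incubated 24 h at 37 °C. Zone diameter measured in mm including the disc, triplicate, mean ± SE.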

[32] = tested on: Enterococcus faecalis; test: Antibacterial activity against Enterococcus faecalis ATCC 29212 assessed as diameter of zone of inhibition at 30 ug/disc after 24 hrs by disc diffusion method; conditions: ATCC 29212, 24 h, read-out: DIZ; outline: as §2
[33] = tested on: Aeromonas hydrophila; test: Antibacterial activity against Aeromonas hydrophila FNSST 014 after 18 to 24 hrs by two-fold broth microdilution assay; outline: as §4

For `C[C@@H]1[C@H](O)[C@@H](C)/C=C/C=C/C=C/C=C/C=C/C=C/C=C/[C@H](O[C@@H]2O[C@H](C)[C@@H](O)[C@H](N)[C@@H]2O)C[C@@H]2O[C@](O)(C[C@@H](O)C[C@@H](O)[C@H](O)CC[C@@H](O)C[C@@H](O)CC(=O)O[C@H]1C)C[C@H](O)[C@H]2C(=O)O` [AMPHOTERICIN B], the zone of inhibition at 10 µg/disc [1] was 21.6 mm, the zone of inhibition at 10 µg/disc [2] was 19.2 mm and the zone of inhibition at 10 µg/disc [3] was 18.3 mm.

`CO/N=C(\C(=O)N[C@@H]1C(=O)N2C(C(=O)O)=C(COC(C)=O)CS[C@H]12)c1csc(N)n1` [CEFOTAXIME] was tested, and the MIC [4] was over 128 µg/mL, the zone of inhibition at 30 µg/disc [5] was 21.7 mm and the MIC [6] was 0.1 µg/mL (≈ 0.22 µM). The MIC [7] was 0.25 µg/mL (≈ 0.549 µM), the MIC [8] was over 256 µg/mL and the MIC [9] was over 256 µg/mL. The MIC [10] was 16 µg/mL (≈ 35.1 µM), the zone of inhibition at 30 µg/disc [11] was 10.4 mm and the zone of inhibition at 30 µg/disc [12] was 14.7 mm. For the same compound, the MIC [13] was 32 µg/mL (≈ 70.3 µM), the MIC [14] was 64 µg/mL (≈ 141 µM) and the zone of inhibition at 30 µg/disc [15] was 21.4 mm. It also gave an MIC [16] of 0.5 µg/mL (≈ 1.1 µM), a zone of inhibition at 30 µg/disc [17] of 22.8 mm and an MIC [18] of 256 µg/mL (≈ 562 µM). The MIC [19] was 0.5 µg/mL (≈ 1.1 µM), the MIC [20] was 8 µg/mL (≈ 17.6 µM) and the MIC [21] was 256 µg/mL (≈ 562 µM). The MIC [22] was 256 µg/mL (≈ 562 µM), the MIC [23] was 0.5 µg/mL (≈ 1.1 µM) and the MIC [24] was 258 µg/mL (≈ 566 µM). For the same compound, the MIC [25] was 32 µg/mL (≈ 70.3 µM), the MIC [26] was 0.5 µg/mL (≈ 1.1 µM) and the MIC [27] was 256 µg/mL (≈ 562 µM). For the same compound, the MIC [28] was over 256 µg/mL, the zone of inhibition at 30 µg/disc [29] was 26.8 mm and the MIC [30] was over 256 µg/mL. For the same compound, the zone of inhibition at 30 µg/disc [31] was 28.5 mm, the zone of inhibition at 30 µg/disc [32] was 23.5 mm and the MIC [33] was 8 µg/mL (≈ 17.6 µM).
